Counter-ions that a name gives are not always drawn. Activity calls are given as the source filed them. No cut-off for these calls is given here.

The text below walks through data of ChEMBL document CHEMBL1149851, “Pestalotheols A-D, bioactive metabolites from the plant endophytic fungus Pestalotiopsis theae” (J Nat Prod, 2008).

One series deals with Streptococcus mutans. The experiment in a line: Antibacterial activity against Streptococcus mutans ATCC 25175 assessed as zone of inhibition at 100 ug/disk after 24 hrs. The series is classed as functional, organism-based. Put shortly: (§1)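 Bacteria grown on Mueller-Hinton agar. Paper disks (6 mm) loaded with 100 µg test compound per disk were placed on the seeded agar surface. Plates were incubated at 37 °C for 24 h, then scored for the presence of a zone of inhibition.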

The test system of the next series is Staphylococcus aureus. In words: Antibacterial activity against Staphylococcus aureus ATCC 6538 assessed as zone of inhibition at 100 ug/disk after 24 hrs. The format is functional, organism-based. Put shortly: as §1
For a further series, the system named is Micrococcus luteus. The experiment in a line: Antibacterial activity against Sarcina lutea CMCC B28001 assessed as zone of inhibition at 100 ug/disk after 24 hrs. The series is classed as functional, organism-based. Put shortly:
as §1

Series [1] is described as follows: Selectivity index, ratio of CC50 for human C8166 cells to EC50 for HIV1 LAI. The series is classed as toxicity, cell-based. The note with it: read-out: Ratio CC50/EC50. The essentials: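 Index calculated as CC₅₀/EC₅₀. CC₅₀ came from a 4-day MTT viability assay in C8166 cells run in parallel with a 4-day HIV-1 LAI (MOI 0.058) replication assay in C8166 cells, whose EC₅₀ was read from p24 antigen capture ELISA.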

For a further series, the system named is Enterococcus faecalis. The experiment in a line: Antibacterial activity against Enterococcus faecalis ATCC 19433 assessed as zone of inhibition at 100 ug/disk after 24 hrs. The series is classed as functional, organism-based. Put shortly: as §1
A short description of series [2]: Cytotoxicity against human C8166 cells after 4 days by MTT method. The series is classed as cell-based. The essentials: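 C8166 cells were seeded at 3 × 10⁴/well with or without a range of test-compound concentrations, in triplicate. They were incubated 4 days at 37 °C in humid 5% CO₂, and viability was read by MTT. CC₅₀ is the concentration reducing viable cells by 50%.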
In general terms: Tetrazolium dyes change colour on reduction, which living cells bring about.

For the next series, the system named is Geotrichum candidum. In words: Antifungal activity against Geotrichum candidum AS2.498 assessed as zone of inhibition at 100 ug/disk after 48 hrs.
Series [3] relates to Human immunodeficiency virus 1. The experiment in a line: Inhibition of HIV1 LAI replication in C8166 cells after 4 days by ELISA. The series is classed as functional, organism-based. The settings on record: Human immunodeficiency virus 1, LAI, C8166, 96 h. Put shortly:
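C8166 cells were infected with HIV-1 LAI (MOI 0.058) for 1.5 h at 37 °C, PBS-washed, and seeded at 3 × 10⁴/well with or without compounds; indinavir sulfate was the positive control. After 4 days, supernatant was inactivated with 0.5% Triton X-100 and diluted threefold. p24 was measured by capture ELISA (anti-p24 mAb coat, HRP-anti-p24, OPD, A490), and EC₅₀ was derived from p24 level.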
For orientation: ELISA stands for enzyme-linked immunosorbent assay.

Another series relates to Aspergillus fumigatus. In words: Antifungal activity against Aspergillus fumigatus ATCC 10894 assessed as zone of inhibition at 100 ug/disk after 48 hrs.
The next series concerns Candida albicans. The experiment in a line: Antifungal activity against Candida albicans ATCC 10231 assessed as zone of inhibition at 100 ug/disk after 48 hrs.

With `CC(C)=C/C=C1/C[C@@H]2O[C@@H](C(C)(C)O)C[C@@]23O[C@H]3[C@@H]1O` [PESTALOTHEOL C], the outcome in the series on Streptococcus mutans, with Staphylococcus aureus, in the series with Micrococcus luteus, in the series on Enterococcus faecalis, in the series on Geotrichum candidum and in the series on Aspergillus fumigatus was inactive. In addition, the result with Candida albicans was inactive. Further, in series [1], the selectivity ratio turned out to be 10.1. The CC50 at 96 h in series [2] was determined as 163 µM. Besides, a half-maximal response in series [3] (EC50) required 16.1 µM.

In the case of `CC1(C)CC(=O)c2cc3c(cc2O1)C[C@H](C(C)(C)O)O3`, the result with Streptococcus mutans, in the series on Staphylococcus aureus, with Micrococcus luteus, with Enterococcus faecalis, with Geotrichum candidum and in the series with Aspergillus fumigatus was inactive. Further, the outcome with Candida albicans was inactive.

Consider `CC1(C)CC(=O)C2=C(O1)[C@H](O)[C@]1(O)C[C@H](C(C)(C)O)O[C@H]1C2`, for which the outcome in the series on Streptococcus mutans, in the series with Staphylococcus aureus, with Micrococcus luteus, in the series with Enterococcus faecalis, in the series with Geotrichum candidum and with Aspergillus fumigatus was inactive. In addition, the result with Candida albicans was inactive.

In series [3], `CC(C)(C)NC(=O)[C@@H]1CN(Cc2cccnc2)CCN1C[C@@H](O)C[C@@H](Cc1ccccc1)C(=O)N[C@H]1c2ccccc2C[C@H]1O` [INDINAVIR SULFATE] had an EC50 of 0.00818 µM. This counts as single-digit nanomolar.

For `CC1(C)CC(=O)C2=C(C[C@]3(O)C[C@H](C(C)(C)O)O[C@H]3C2)O1`, the outcome with Streptococcus mutans, in the series on Staphylococcus aureus, in the series on Micrococcus luteus, with Enterococcus faecalis, in the series with Geotrichum candidum and in the series with Aspergillus fumigatus was inactive. Further, the result with Candida albicans was inactive.

The CC50 is the concentration giving 50% cytotoxicity. A higher CC50 goes with better tolerance by the cells. The term EC50 denotes the concentration that produces a half-maximal response. Read a high EC50 as a need for much substance.
